Measurements published in ChEMBL document CHEMBL4513216, “Probing the Open Global Health Chemical Diversity Library for Multistage-Active Starting Points for Next-Generation Antimalarials” (ACS Infect Dis, 2020).

Test: Toxicity liver stage against HepG2, at 10uM
Assay type: cell-based
Set-up: test concentration 10 uM, cell line HepG2-A16-CD81EGFP
Details: human, HepG2-A16-CD81EGFP cells; read-out: INHIBITION
Outline: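 Uninfected HepG2-A16-CD81EGFP cells, 3 × 10^3 per well, 1536-well, plated on prespotted compound at 10 μM final, parasite-free screening media added to match infected plates; puromycin 10 μM positive, DMSO 0.5% negative; run in parallel with 48 h PbLuc assay at 37 °C, 5% CO2; viability by CellTiter-Glo luminescence, normalized to controls.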

Row | Structure (SMILES) | cytotoxicity at 10 µM [%]
1 | CCSc1nc2ccccc2c(=O)n1OCC(=O)OC | -5.49
2 | CN1CC[C@H](c2nnc(-c3cncn3C)o2)C1 | -2.88
3 | CC(=O)N1N=C(COc2ccc3c(c2)OCO3)OC1c1cccc(Cl)c1 (stereo not given) | -1.77
4 | Cc1nnsc1C(=O)NCCn1ccc(-c2ccncc2)n1 | 1.92
5 | COc1cccc(CC(=O)N2CCc3ncnc(C)c3CC2)c1 | -1.59
6 | CCCS(=O)(=O)N1C[C@@H]2COC[C@@H](Cc3nc(C)no3)[C@@H]2C1 | 6.34
7 | COCCC(=O)N1CCC2(COCc3cnc(NCC4CC4)nc32)C1 (stereo not given) | 6.24
8 | COc1cc(C2SCC(=O)Nc3n[nH]cc32)cc(OC)c1O (stereo not given) | 7.85
9 | CCn1nc(C)c2c1cnn2CCNS(=O)(=O)c1cccs1 | 4.51
10 | O=S(=O)(c1ccccc1F)N1CCCC(c2nccs2)C1 (stereo not given) | -11
11 | CC(=O)N1CCC(c2cc(C(F)(F)F)nc3nccn23)CC1 | -2.11
12 | COCCN1CCCC1c1nccnc1Nc1nccs1 (stereo not given) | -7.55
13 | COc1cccc(CN2CC[C@H]3[C@@H](C2)[C@H](c2ccsc2)CN3C(C)=O)c1 | -5.61
14 | CC(=O)N1CC2(CCN(Cc3ccc(Cl)cc3)CC2)Cc2ccccc21 | 14.2
15 | CC(C)c1nnc(NC(=O)C2CSCN2C(=O)C2CCC2)s1 (stereo not given) | 5.04
16 | CCCN1CCCN(C(=O)c2ccc(Oc3cccnc3)cc2)CC1 | -46.9
17 | COCCCc1nc(-c2ccc(S(=O)(=O)N3CCCC3)cc2)cs1 | -46.3
18 | Cc1ccc(C(=O)N(C)S(C)(=O)=O)cc1Cl | -46.5
19 | CC1CN(C)CCN1C(=O)COc1cccc(Oc2ccccn2)c1 (stereo not given) | 10.7
20 | CCC(c1ccccc1)S(=O)(=O)CCO (stereo not given) | -136
21 | Cc1ncc(S(=O)(=O)N(CC(C)C)c2cccc(O)c2)s1 | -41.2
22 | Cc1cc(C(=O)N2CCCC2CN2CCCC2)no1 (stereo not given) | 10

Row | Structure (SMILES) | cytotoxicity at 10 µM [%]
23 | CN(C)Cc1ccc(C(=O)N2CCCC(n3cccn3)C2)cc1 (stereo not given) | -0.798
24 | CC(=O)N1CCC(NC(=O)c2cc(Cl)ccc2O)CC1 | 0.0966
25 | Cc1nc(C(=O)NS(=O)(=O)c2cccc(C#N)c2)cs1 | -1.95
26 | COCCN1CCC(NC(=O)C/C=C/c2ccc(C(C)C)cc2)CC1 | -0.616
27 | CCc1cnc(CN(C)C(C)C(=O)N2CCc3ccccc3C2)s1 (stereo not given) | 7.2
28 | Cn1c(C2CCCCN2C(=O)CN2CCCC2=O)nc2ccccc21 (stereo not given) | -0.62
29 | CNC(=O)NC(=O)C(C)N1CCC(c2c[nH]c3ccc(OC)cc23)CC1 (stereo not given) | 12.5
30 | CC(NC(=O)CCn1cccn1)c1cccs1 (stereo not given) | -3.57
31 | CC(C)(C)n1ncc2c1CCCC2NCc1ccc2c(c1)CCO2 (stereo not given) | 2.55
32 | Cc1nc(C)c(C(=O)Nc2cccc(CN3CCC(CO)CC3)c2)o1 | -154
33 | CCn1cc(S(=O)(=O)NC(=O)CCc2c[nH]c3ccccc23)cn1 | -11.3
34 | Cc1cn2c(n1)C(CNCc1cccc3c1OCO3)CCC2 (stereo not given) | -0.372
35 | Cc1cc(N2CCC(NC(=O)CCC3CCCO3)CC2)nc(C)n1 (stereo not given) | -8.21
36 | COCc1ccc(C(=O)NS(=O)(=O)c2ccc3c(c2)CCC(=O)N3)cc1 | -1.89
37 | Cc1nnc(C(C)N2CCc3[nH]c4ccc(Cl)cc4c3C2)o1 (stereo not given) | -9.77
38 | Cc1ccnc(NC(=O)C2CCN(CCCn3ccnc3)CC2)c1 | -57.9
39 | COc1cccc(CN(C)Cc2nc(C(C)C)no2)c1 | -43.6
40 | Clc1cccc(-c2noc(CCN3CCN(c4ccncc4)CC3)n2)c1 | 24
41 | CCOCCNC(=O)C(CCSC)NC(=O)c1ccc2ccccc2n1 (stereo not given) | -9.95
42 | Cc1cc(NC(N)=O)ccc1C(=O)N(C)C | 12.2
43 | CC(O)CN1CCN(Cc2csc(-c3ncccn3)n2)CC1 (stereo not given) | 5.4
44 | Cc1nnc([C@@]23CCO[C@@H]2CCN(S(=O)(=O)c2ccccc2)C3)o1 | -99.4

Row | Structure (SMILES) | cytotoxicity at 10 µM [%]
45 | CC(C)Nc1ncnc2c1CCN(C(=O)CCc1ccccc1)CC2 | -72
46 | Cn1cc(CNCC2Cn3nnc(-c4ccccc4)c3CO2)cn1 (stereo not given) | -4.66
47 | CC(C)NC(=O)N1CC(=O)c2sc(Nc3ccc(C#N)cc3)nc2C1 | -7.77
48 | CN(CCCc1ccccc1)C(=O)c1cn2c(n1)CNCC2 | -52.4
49 | CC(C)n1ccnc1C1CCCN(c2nc3ccccc3s2)C1 (stereo not given) | 5.07
50 | O=C(CCN1CCCC(CC2CC2)(C(=O)O)C1)NC1CCCC1 (stereo not given) | 18.7
51 | CC(C)N1CCC(C(=O)NC[C@H]2CCc3ccccc3O2)CC1 | 11.1
52 | CC(C)C[C@H](Nc1nc(C2CCCC2)nc2c1cnn2C)C(N)=O | -42.3
53 | OC(c1ccccn1)C1CCN(Cc2cc3n(n2)CCNC3)CC1 (stereo not given) | 15.4
54 | COc1ccc(-c2cc(N)ccn2)c(OC)c1OC | 11.4
55 | C[C@@H]1CN(Cc2cc(C3CCCCC3)no2)CC[C@]1(C)O | -13.2
56 | COCCC(=O)N[C@H]1CC[C@H](Nc2nccc(-c3ccncc3)n2)C1 | 11.5
57 | Cc1cc(CN2CCCC2)cc(Oc2ccc(C(F)(F)F)cn2)c1 | -9.72
58 | CCN1CCN(c2ncnc3c2CCN(C(=O)C2CC2)C3)CC1 | -3.2
59 | CC(=O)N1CCc2[nH]cnc2C12CCN(C(=O)Cc1cccs1)CC2 | 7.2
60 | Cc1nc(NC2CCS(=O)(=O)CC2)cc(C2CCCNC2)n1 (stereo not given) | -11
61 | CCNC(=O)[C@@H]1C[C@H](N)CN1Cc1ccc(-c2cc[nH]n2)o1 | -47.6
62 | COc1ccc2c(c1)OCC(Cc1cncc(N)c1)C2 (stereo not given) | -0.918
63 | Cc1sc2ncnc(N3CCC(N(C)Cc4cnn(C)c4)CC3)c2c1C | -2.98
64 | COc1ccc(-c2ccoc2)cc1CNC1CCCC1 | -3.45
65 | CN(Cc1ccccc1)S(=O)(=O)N1C[C@@H](C(=O)O)[C@H](C2CC2)C1 | -150
66 | Cc1ncsc1CCN(C)C(=O)CN1CCOC1=O | -15.3

Row | Structure (SMILES) | cytotoxicity at 10 µM [%]
67 | CC(C)=CCC1(C(=O)O)CCCN(CCC(=O)NC2CC2)C1 (stereo not given) | -7.69
68 | CCc1n[nH]c(C(=O)N2CCN(c3ccc4ccccc4c3)CC2)c1C | -3.03
69 | CNc1nc(C)c(C(=O)N2CCC(C(O)Cc3ccccc3)CC2)s1 (stereo not given) | 3.11
70 | O=C(C1CC1)N1CCC(C(=O)N2CCC(c3ccc(F)cc3)C2)CC1 (stereo not given) | -46.3
71 | NC(=O)CCn1cc(CNCc2csc(N)n2)c2ccccc21 | 6.7
72 | CCc1cnc(NCCS(=O)(=O)N(C)C)nc1 | -10.2
73 | NC(=O)c1cc2c(nc1Oc1cccc(CN3CCCC3)c1F)CCC2 | -1.47
74 | CC(=O)N[C@@H]1CN(C(=O)c2cc3ccccc3[nH]2)C[C@H]1c1ccc(C)o1 | -10.2
75 | COc1ccc(C)cc1NC(=O)c1coc(C)n1 | -7.66
76 | COCc1ncc(CN(Cc2ccncc2)Cc2ccc(C)s2)cn1 | -47
77 | COc1ccc(-c2nccn2CC(O)CN2CCCC2)c(F)c1 (stereo not given) | 2.87
78 | CC(=O)Nc1ccc(Cl)c(C(=O)N(C)C(C)c2nccs2)c1 (stereo not given) | -42.8
79 | O=C1CC2(CCN(Cc3ccc(Cl)s3)C2)C(=O)N1 (stereo not given) | -3.3
80 | CCn1ccc2ccc(CN3CCCC3c3nc(C(C)C)no3)cc21 (stereo not given) | 5.15
81 | CC(C)SCC(=O)N1CCc2c(nc(N(C)C)nc2N(C)C)C1 | 21.1
82 | Cc1nnc(CCNC2CCN(c3ncnc4c(C)csc34)CC2)s1 | 20.7
83 | NC(=O)C1CCCN(Cc2c(-c3ccco3)[nH]c3ncccc23)C1 (stereo not given) | 3.91
84 | COc1ccc(-n2ccc(C(=O)NCCN3CCCC(C)C3)n2)cc1 (stereo not given) | -0.0158
85 | c1ccc(CCN2CCN(c3ccc4nncn4n3)CC2)cc1 | -11.7
86 | CC(C)c1nccn1C1CCCN(C(=O)CCc2cscn2)C1 (stereo not given) | -7.81
87 | CCc1nc(C2CCCN2Cc2cc(C)nc3ccccc23)no1 (stereo not given) | 86
88 | O=C1CN(C(=O)c2cccc(OCc3cscn3)c2)CCN1 | 1.9

Row | Structure (SMILES) | cytotoxicity at 10 µM [%]
89 | c1cc(CNCC2CNc3ccnn3C2)cc(N2CCOCC2)n1 (stereo not given) | -5.13
90 | O=C(CCc1ccc(Cl)s1)N1CCC(N2CCNC2=O)CC1 | 2.6
91 | Cc1nc(CN(C)CC2CCCN2c2cccnn2)nc2ccccc12 (stereo not given) | -6.31
92 | CC(=O)NCc1ccc(C(=O)N2CCCCC2Cn2cccn2)o1 (stereo not given) | -4.22
93 | CCC(CN1CCOCC1)n1cncc1-c1ccc2c(c1)CCN2CC (stereo not given) | 14.9
94 | O=C(C1CCCCC1)N1CCC2(CC1)CNCc1ccccc12 | -6.13
95 | Fc1ccc(CN2CCO[C@H]3[C@H](Oc4ccccn4)CC[C@@H]32)cc1 | 6.44
96 | COc1ccc(CN2CC[C@@H]3[C@H]2CCC(=O)N3c2cnn(C)c2)cc1 | 17.4
97 | CCOCc1cncc2c1CCN(C(=O)c1cscn1)C2 | -107
98 | Fc1ccc(N2CCOC3(COCCN(c4ncccn4)C3)C2)cc1 (stereo not given) | -95.4
99 | O=C(NC1CC1)[C@@H]1CCO[C@@H]2CCN(CC3CCC3)C[C@H]21 | -111
100 | Fc1ccc(CN2CCCC3(COCCN(Cc4c[nH]nn4)C3)C2)cc1 (stereo not given) | 4.9
101 | Cc1ccc(CNC2CCCc3c2cnn3Cc2ccccc2)s1 (stereo not given) | 0.338
102 | COc1ccc(C[C@H]2CN(c3nnc(C)s3)CC[C@H]2OC)cc1 | 8.04
103 | O=C(c1ccccc1)N1CCCC2(CCN2Cc2cccc(F)c2)C1 (stereo not given) | -121
104 | O=C(c1cccnc1)N1CCC2(CCN(C(=O)N3CCCC3)CC2)C1 | -103
105 | CCC(=O)N1CCC2(CC1)CC(N1CCOCC1)c1cc(C)ccc12 (stereo not given) | -149
106 | CNC(=O)C1CCC2(CCN(c3nncs3)CC2)CO1 (stereo not given) | 6.01
107 | Cc1ccc(CN2CC[C@@H]3[C@@H](CO[C@H]3CN(C)C)C2)o1 | -130
108 | c1cnc(N2CCC3(CCN(Cc4cccnc4)CC3)CC2)nc1 | -88.4
109 | CNC(=O)N1C[C@@H]2C[C@H](C(=O)Nc3ccccc3)[C@H](C1)O2 | -2.24
110 | CN(C)C(=O)CN1C[C@H]2CC[C@@H](C1)N(Cc1cccc(Cl)c1Cl)C2 | -5.3
